Source: ChEMBL document CHEMBL1152300, “Ligand specificity of constitutive androstane receptor as probed by induced-fit docking and mutagenesis” (J Med Chem, 2008)
One block for each compound: values may come before it.

Key:
[1] = molecular target: T1, Nuclear receptor subfamily 1 group I member 3 (Mus musculus, UniProt O35627, F171L); assay: Activation of mouse CAR F171L mutant expressed in HEK293 cells at 10 uM by mammalian one-hybrid assay; format: cell-based; details: read-out: Activity
Outline: (§1)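 GAL4-DBD fused to mouse CAR LBD (residues 118-358), wild-type or point mutant, cotransfected with UASx4-tk-luc reporter and pCMVβ into HEK293 cells. Cells were exposed to final 1 µM, 2 µM or 10 µM test chemical, or 0.1% v/v DMSO, for 24 h after transfection. Luciferase was normalized to β-galactosidase and set against empty GAL4 vector (=1.0). Mean ± standard deviation, three independent experiments.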

[2] = molecular target: T2, Nuclear receptor subfamily 1 group I member 3 (Mus musculus, UniProt O35627, Y336A); assay: Enhancement of steroid receptor coactivator 1 binding to mouse CAR Y336A mutant […] at 10 uM by yeast two-hybrid assay; format: cell-based
Outline: (§2)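 Yeast two-hybrid: yeast expressing wild-type or mutant mouse CAR LBD plus SRC-1 or NCoR, selected on SD medium lacking Leu and Trp. Pooled colonies treated with DMSO or test chemical for 3.5 h. β-Galactosidase normalized to cell density. SRC-1 reference: wild-type + DMSO = 100. NCoR reference: 10 µM androstenol = 100. Mean ± SD, two independent determinations, each in triplicate.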

[3] = molecular target: T1, Nuclear receptor subfamily 1 group I member 3; assay: Effect on nuclear co-repressor receptor binding to mouse CAR F171L mutant […] at 1 uM by yeast two-hybrid assay; format: cell-based; details: read-out: Activity
Outline: (§3)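 Yeast expressing wild-type or mutant mouse CAR LBD plus NCoR, selected on SD plates lacking leucine and tryptophan. Pooled colonies treated with DMSO or compound for 3.5 h. β-Galactosidase activity normalized to cell density. Reference is 10 µM androstenol (=100). Mean ± SD of two independent determinations, each in triplicate.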

[4] = molecular target: Nuclear receptor subfamily 1 group I member 3 (Mus musculus, UniProt O35627, N175A); assay: Decrease in steroid receptor co-activator 1 binding to mouse CAR N175A mutant […] at 1 uM by yeast two-hybrid assay; format: cell-based; details: read-out: Activity
Outline: as §3, with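 “SRC-1,” for “NCoR,”, “wild-type CAR + SRC-1 with DMSO” for “10 µM androstenol”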

[5] = molecular target: Nuclear receptor subfamily 1 group I member 3 (Mus musculus, UniProt O35627, S251L); assay: Effect on nuclear co-repressor receptor binding to mouse CAR S251L mutant […] at 1 uM by yeast two-hybrid assay; format: cell-based; details: read-out: Activity; outline: as §3
[6] = molecular target: T3, Nuclear receptor subfamily 1 group I member 3 (Mus musculus, UniProt O35627, H213A); assay: Effect on nuclear co-repressor receptor binding to mouse CAR H213A mutant […] at 1 uM by yeast two-hybrid assay; format: cell-based; details: read-out: Activity; outline: as §3
[7] = molecular target: T4, Nuclear receptor subfamily 1 group I member 3 (Mus musculus, UniProt O35627, F171A); assay: Effect on steroid receptor co-activator 1 binding to mouse CAR F171A mutant […] at 1 uM by yeast two-hybrid assay; format: cell-based; details: read-out: Activity
Outline: as §3, with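 “SRC-1,” for “NCoR,”, “wild-type CAR + SRC-1 with DMSO” for “10 µM androstenol”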

[8] = molecular target: T3, Nuclear receptor subfamily 1 group I member 3; assay: Effect on steroid receptor co-activator 1 binding to mouse CAR H213A mutant […] at 1 uM by yeast two-hybrid assay; format: cell-based; details: read-out: Activity
Outline: as §3, with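 “SRC-1,” for “NCoR,”, “wild-type CAR + SRC-1 with DMSO” for “10 µM androstenol”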

[9] = molecular target: T5, Nuclear receptor subfamily 1 group I member 3 (Mus musculus, UniProt O35627, I252L); assay: Enhancement of steroid receptor coactivator 1 binding to mouse CAR I252L mutant […] at 1 uM by yeast two-hybrid assay; format: cell-based
Outline: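 Yeast two-hybrid assay. Yeast co-expressing wild-type or mutant mouse CAR LBD and the SRC-1 partner were selected on SD plates lacking leucine and tryptophan. Random colonies were pooled and amplified, then treated with DMSO or test chemical for 3.5 h. β-galactosidase activity was normalized to cell density and set relative to wild-type mCAR + SRC-1 with DMSO (=100). Mean ± standard deviation of two determinations, each in triplicate.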

[10] = molecular target: Nuclear receptor subfamily 1 group I member 3 (Mus musculus, UniProt O35627, T350M); assay: Decrease in mouse CAR T350M mutant activation expressed in HEK293 cells at 1 uM by mammalian one-hybrid assay; format: cell-based; details: read-out: Activity
Outline: (§4)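 GAL4 DBD fused to mouse CAR LBD (residues 118-358), wild type or point mutant, cotransfected with UASx4-tk-luc reporter and pCMVβ into HEK293 cells. Cells cultured with DMSO (0.1% v/v) or compound (final 1, 2 or 10 µM). Lysed 24 h post-transfection. Luciferase normalized to β-galactosidase, expressed relative to empty GAL4 vector (=1.0). Mean ± SD, three independent experiments.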

[11] = molecular target: T6, Nuclear receptor subfamily 1 group I member 3 (Mus musculus, UniProt O35627, L253F); assay: Effect on nuclear co-repressor receptor binding to mouse CAR L253F mutant […] at 1 uM by yeast two-hybrid assay; format: cell-based; details: read-out: Activity; outline: as §3
[12] = molecular target: T5, Nuclear receptor subfamily 1 group I member 3; details: HEK293, mouse
[13] = molecular target: T2, Nuclear receptor subfamily 1 group I member 3; details: HEK293, mouse
[14] = molecular target: T6, Nuclear receptor subfamily 1 group I member 3; assay: Decrease in mouse CAR L253F mutant activation expressed in HEK293 cells at 2 uM by mammalian one-hybrid assay; format: cell-based; details: read-out: Activity; outline: as §1
[15] = molecular target: T5, Nuclear receptor subfamily 1 group I member 3; assay: Effect on steroid receptor coactivator 1 binding to mouse CAR I252L mutant […] at 2 uM by yeast two-hybrid assay; format: cell-based; details: read-out: Activity; outline: as §2
[16] = molecular target: T4, Nuclear receptor subfamily 1 group I member 3; assay: Effect on steroid receptor co-activator 1 binding to mouse CAR F171A mutant […] at 2 uM by yeast two-hybrid assay; format: cell-based; details: read-out: Activity; outline: as §2
[17] = molecular target: T2, Nuclear receptor subfamily 1 group I member 3; assay: Decrease in nuclear co-repressor receptor binding to mouse CAR Y336A mutant […] at 2 uM by yeast two-hybrid assay; format: cell-based; details: read-out: Activity; outline: as §2
[18] = molecular target: T4, Nuclear receptor subfamily 1 group I member 3; assay: Activation of mouse CAR F171A mutant expressed in HEK293 cells at 2 uM by mammalian one-hybrid assay; format: cell-based; details: hek293, 2 µM; outline: as §1
[19] = molecular target: Nuclear receptor subfamily 1 group I member 3 (Mus musculus, UniProt O35627, T350A); assay: Decrease in nuclear co-repressor receptor binding to mouse CAR T350A mutant […] at 2 uM by yeast two-hybrid assay; format: cell-based; details: read-out: Activity; outline: as §2
[20] = molecular target: T4, Nuclear receptor subfamily 1 group I member 3; assay: Effect on nuclear co-repressor receptor binding to mouse CAR F171A mutant […] at 2 uM by yeast two-hybrid assay; format: cell-based; details: read-out: Activity; outline: as §2
[21] = molecular target: T1, Nuclear receptor subfamily 1 group I member 3; assay: Enhancement of nuclear co-repressor receptor binding to mouse CAR F171L mutant […] at 2 uM by yeast two-hybrid assay; format: cell-based; outline: as §2
[22] = molecular target: T1, Nuclear receptor subfamily 1 group I member 3; details: HEK293, mouse
[23] = molecular target: T2, Nuclear receptor subfamily 1 group I member 3; assay: Activation of mouse CAR Y336A mutant expressed in HEK293 cells at 10 uM by mammalian one-hybrid assay; format: cell-based; details: hek293, 10 µM; outline: as §4

T5 sequence (O35627 whole entry I252L, the tested form may be a part): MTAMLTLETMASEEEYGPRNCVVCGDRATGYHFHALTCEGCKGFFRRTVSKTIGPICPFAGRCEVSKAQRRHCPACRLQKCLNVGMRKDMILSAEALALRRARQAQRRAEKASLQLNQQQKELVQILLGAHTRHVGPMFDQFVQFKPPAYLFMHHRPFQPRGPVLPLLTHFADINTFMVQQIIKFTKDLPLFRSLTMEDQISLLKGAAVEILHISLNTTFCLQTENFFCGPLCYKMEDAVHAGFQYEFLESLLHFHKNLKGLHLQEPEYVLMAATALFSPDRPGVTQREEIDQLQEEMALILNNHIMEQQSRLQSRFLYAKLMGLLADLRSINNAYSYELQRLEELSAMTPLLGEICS
T4 sequence (O35627 whole entry F171A): as the sequence (O35627 whole entry I252L, the tested form may be a part) above, with F171A, L252I counted along it
T1 sequence (O35627 whole entry F171L, the tested form may be a part): as the sequence (O35627 whole entry I252L, the tested form may be a part) above, with F171L, L252I counted along it
T2 sequence (O35627 whole entry Y336A, the tested form may be a part): as the sequence (O35627 whole entry I252L, the tested form may be a part) above, with L252I, Y336A counted along it
T3 sequence (O35627 whole entry H213A): as the sequence (O35627 whole entry I252L, the tested form may be a part) above, with H213A, L252I counted along it
T6 sequence (O35627 whole entry L253F): as the sequence (O35627 whole entry I252L, the tested form may be a part) above, with L252I, L253F counted along it
Nuclear receptor subfamily 1 group I member 3 (Mus musculus, UniProt O35627, T350M), sequence (O35627 whole entry T350M, the tested form may be a part): as the sequence (O35627 whole entry I252L, the tested form may be a part) above, with L252I, T350M counted along it
Nuclear receptor subfamily 1 group I member 3 (Mus musculus, UniProt O35627, N175A), sequence (O35627 whole entry N175A): as the sequence (O35627 whole entry I252L, the tested form may be a part) above, with N175A, L252I counted along it
Nuclear receptor subfamily 1 group I member 3 (Mus musculus, UniProt O35627, S251L), sequence (O35627 whole entry S251L): as the sequence (O35627 whole entry I252L, the tested form may be a part) above, with S251L, L252I counted along it
Nuclear receptor subfamily 1 group I member 3 (Mus musculus, UniProt O35627, T350A), sequence (O35627 whole entry T350A): as the sequence (O35627 whole entry I252L, the tested form may be a part) above, with L252I, T350A counted along it

activity at 10 µM [1]: < 50%
Structure (SMILES): COc1ccc(C(=O)CCCc2ccccc2)cc1

Activity [2]: > 150%
Structure (SMILES): COc1ccccc1CC(CC(=O)Cc1ccccc1)OC (stereo not drawn)

Structure (SMILES): Clc1cnc(Oc2ccc(Oc3ncc(Cl)cc3Cl)cc2)c(Cl)c1
activity at 1 µM [3]: < 50%
inhibition at 1 µM [4]: ≥ 50%
activity at 1 µM [5]: < 50%
activity at 1 µM [6]: < 50%
activity at 1 µM [7]: < 50%
activity at 1 µM [8]: < 50%
Activity [9]: >= 50%
inhibition at 1 µM [10]: 50%
activity at 1 µM [11]: < 50%

Structure (SMILES): C[C@]12CC[C@@H](O)C[C@@H]1CC[C@@H]1[C@@H]2CC[C@]2(C)C=CC[C@@H]12 [ANDROSTENOL]
activity at 10 µM [12]: < 50%
activity at 10 µM [13]: < 50%

inhibition at 2 µM [14]: 50%
activity at 2 µM [15]: < 50%
activity at 2 µM [16]: < 50%
inhibition at 2 µM [17]: ≥ 50%
Activity [18]: > 100%
inhibition at 2 µM [19]: ≥ 50%
activity at 2 µM [20]: < 50%
Activity [21]: > 150%
Structure (SMILES): Clc1ccccc1C(c1ccccc1)(c1ccccc1)n1ccnc1 [CLOTRIMAZOLE]

Structure (SMILES): COc1ccc(C(c2ccc(OC)cc2)C(Cl)(Cl)Cl)cc1 [METHOXYCHLOR]
activity at 10 µM [22]: < 50%
Activity [23]: < 50%
